The text below walks through data of ChEMBL document CHEMBL3526004, “Interaction of silymarin flavonolignans with organic anion-transporting polypeptides” (Drug Metab Dispos, 2013).

For orientation: IC50 means the midpoint of a concentration-inhibition curve. As usually defined, the residual activity is the share of the control activity or signal that is left under treatment. A higher residual activity goes with much activity left.

The target of series [1] is T1, Solute carrier organic anion transporter family member 1B3 (Homo sapiens, UniProt Q9NPD5).
T1 sequence (Q9NPD5 whole entry): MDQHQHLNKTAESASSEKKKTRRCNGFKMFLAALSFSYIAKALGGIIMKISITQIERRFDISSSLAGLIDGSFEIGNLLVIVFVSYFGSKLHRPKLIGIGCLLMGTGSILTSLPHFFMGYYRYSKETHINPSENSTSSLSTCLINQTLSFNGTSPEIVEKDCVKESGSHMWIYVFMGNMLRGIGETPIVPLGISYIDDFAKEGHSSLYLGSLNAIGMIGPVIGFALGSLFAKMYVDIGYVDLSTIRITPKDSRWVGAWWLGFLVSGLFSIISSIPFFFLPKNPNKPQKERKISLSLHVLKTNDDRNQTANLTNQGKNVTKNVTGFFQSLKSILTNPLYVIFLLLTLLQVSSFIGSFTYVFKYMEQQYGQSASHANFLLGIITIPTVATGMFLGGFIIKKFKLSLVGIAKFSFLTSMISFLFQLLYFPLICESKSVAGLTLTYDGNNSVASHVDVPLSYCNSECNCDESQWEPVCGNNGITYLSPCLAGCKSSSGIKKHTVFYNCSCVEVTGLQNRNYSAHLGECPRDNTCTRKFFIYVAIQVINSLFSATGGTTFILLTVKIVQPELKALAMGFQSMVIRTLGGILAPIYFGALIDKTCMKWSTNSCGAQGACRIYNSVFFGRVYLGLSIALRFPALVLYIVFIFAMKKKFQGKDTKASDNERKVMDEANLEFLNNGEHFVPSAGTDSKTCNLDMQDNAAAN
Put plainly: Inhibition of OATP1B3 (unknown origin) expressed in HEK293 cells assessed as reduction of [3H]estradiol-17beta-glucuronide uptake at 10 uM after 3 mins by beta-counting. It counts as ADME, cell-based. The conditions noted are these: hek293, 0.05 h. Put shortly: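 Confluent cells were washed in PBS, then given 1 µM [3H]-E2 17G (OATP1B1, OATP1B3 HEK293) or 1 µM [3H]-E1S (OATP2B1 MDCKII) with 10 µM compound in HBSS pH 7.4 for 3 min at 37°C. Uptake into mock or parental cells was subtracted after protein normalization. Results are % vehicle, mean ± SD of at least three experiments in triplicate.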

Series [2] addresses T1, Solute carrier organic anion transporter family member 1B3. Put plainly: Inhibition of OATP1B3 (unknown origin) expressed in HEK293 cells assessed as reduction of [3H]estradiol-17beta-glucuronide uptake after 3 mins by beta-counting. It counts as ADME, cell-based. Put shortly: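 Transfected HEK293 (G418) or MDCKII (hygromycin B) cells were co-incubated with 0-100 µM compound and [3H]-E2 17G (1 µM, 0.25 µCi/ml; OATP1B1, OATP1B3) or [3H]-E1S (1 µM; OATP2B1) in HBSS pH 7.4, 3 min at 37°C. OATP-negative uptake was subtracted, and results expressed as % vehicle. Two experiments were run in duplicate. IC50 came from non-linear dose-response fits.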

In series [3] the target is T2, Solute carrier organic anion transporter family member 1B1 (Homo sapiens, UniProt Q9Y6L6).
T2 sequence (Q9Y6L6 whole entry): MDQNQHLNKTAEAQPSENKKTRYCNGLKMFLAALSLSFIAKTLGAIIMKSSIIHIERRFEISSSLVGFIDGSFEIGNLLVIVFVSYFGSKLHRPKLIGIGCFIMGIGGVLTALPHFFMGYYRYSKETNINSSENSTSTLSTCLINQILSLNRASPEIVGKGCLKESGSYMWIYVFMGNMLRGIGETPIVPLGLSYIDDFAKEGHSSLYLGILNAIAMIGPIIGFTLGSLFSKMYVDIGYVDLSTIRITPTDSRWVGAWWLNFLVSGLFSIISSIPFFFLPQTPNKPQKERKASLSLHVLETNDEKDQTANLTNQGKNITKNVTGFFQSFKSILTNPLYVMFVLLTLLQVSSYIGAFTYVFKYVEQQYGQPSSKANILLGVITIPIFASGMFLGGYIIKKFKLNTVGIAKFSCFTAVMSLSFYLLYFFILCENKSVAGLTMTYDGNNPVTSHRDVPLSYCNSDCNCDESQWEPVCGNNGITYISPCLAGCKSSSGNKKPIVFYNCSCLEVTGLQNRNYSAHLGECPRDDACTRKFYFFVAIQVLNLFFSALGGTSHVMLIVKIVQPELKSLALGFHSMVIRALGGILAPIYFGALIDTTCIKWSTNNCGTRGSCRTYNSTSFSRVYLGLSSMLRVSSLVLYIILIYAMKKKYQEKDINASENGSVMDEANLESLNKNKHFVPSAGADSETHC
Put plainly: Inhibition of OATP1B1 (unknown origin) expressed in HEK293 cells assessed as reduction of [3H]estradiol-17beta-glucuronide uptake after 3 mins by beta-counting in presence of OATP inhibitor BSP. The series is classed as ADME, cell-based. The note with it: hek293, 0.05 h.

Series [4] in a line: Inhibition of OATP-mediated [3H]rosuvastatin uptake in sandwich-cultured human hepatocytes at 100 uM after 1 day by beta-counting. The series is classed as ADME, cell-based, Hepatocyte. Put shortly: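 Day-1 human hepatocytes (seeded 350,000 cells/well, medium changed after 1 h) rinsed in HBSS at 37°C. Co-incubated with [3H]-E2 17G (1 µM, 1 min) or [3H]-rosuvastatin (0.5 µM, 1.5 min) plus compound or vehicle. Cells were washed in ice-cold HBSS, lysed in 0.5% Triton X-100, and counted by scintillation. Non-OATP accumulation (100 µM BSP) was subtracted. Results are % vehicle, protein-normalized, as mean ± SEM of three experiments in triplicate.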

A further series has as its system Plasma. Kind of series: Plasma concentration in patient with chronic noncirrhotic HCV at 420 to 700 mg administered 3 times per day. It counts as ADME, cell-free. The note with it: human.
Series [5] in a line: Residual OATP-mediated [3H]estradiol-17beta-glucuronide uptake in sandwich-cultured human hepatocytes at 100 uM after 8 days by beta-counting.
Series [6] can be described thus: Inhibition of OATP-mediated [3H]estradiol-17beta-glucuronide uptake in sandwich-cultured human hepatocytes at 100 uM after 8 days by beta-counting. The series is classed as ADME, cell-based, Hepatocyte. A digest of the protocol:
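Hepatocytes were overlaid with Matrigel (0.25 mg/ml) on day 1 and cultured to day 8 in ITS/0.1 µM dexamethasone medium, changed daily. Uptake of [3H]-E2 17G (1 µM, 1 min) or [3H]-rosuvastatin (0.5 µM, 1.5 min) was run at 37°C in HBSS with compound or vehicle. The BSP (100 µM) accumulation was subtracted, and the OATP-mediated uptake was expressed as % vehicle, normalized to BCA protein and corrected with cell-free wells.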

Take `COc1cc([C@H]2Oc3cc([C@H]4Oc5cc(O)cc(O)c5C(=O)[C@@H]4O)ccc3O[C@@H]2CO)ccc1O` [SILYBIN A]: the results for the “inhibition (INH)” value in series [1], in series [3] and in series [4] were “Active”, “Not Active” and “Active”, respectively. Also, the IC50 in series [2] was found to be 2.7 µM. Also, the concentration in the series on Plasma was found to be 4.2 µM. Moreover, in series [5], the residual activity amounted to 58%.
Regarding `COc1cc([C@@H]2Oc3cc([C@H]4Oc5cc(O)cc(O)c5C(=O)[C@@H]4O)ccc3O[C@H]2CO)ccc1O` [SILYBIN B], the IC50 in series [2] is 5 µM. Also, the figures for the “inhibition (INH)” value in series [3], in series [4] and in series [6] were “Not Active”, “Active” and “Active”, respectively.
